The text below walks through data of ChEMBL document CHEMBL3853359, “NO Photoreleaser-Deoxyadenosine and -Bile Acid Derivative Bioconjugates as Novel Potential Photochemotherapeutics” (ACS Med Chem Lett, 2016).

The source made the active and inactive calls. The rule behind the calls is not given here.

Data set [1] can be described thus: Cytotoxicity against human K562 assessed as cell growth inhibition incubated for 72 hrs under dark condition by MTT assay. Format: toxicity, cell-based. The note with it: for IC50 at 72 h: K562 cells; for growth inhibition (GI): k562, 72 h. In a few lines:
(§1)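 MTT read-out after 72 h continuous exposure in the dark. Test concentrations were 10, 25 and 50 μM for K562 leukaemia and HCT116 colon carcinoma cells, and up to 100 μM for normal human skin fibroblasts. IC50 was taken from dose–response curves, as the mean ± SD of three independent experiments.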

Data set [2] can be described thus: Cytotoxicity against human HCT116 assessed as cell growth inhibition incubated for 72 hrs under dark condition by MTT assay. In kind it is toxicity, cell-based, HCT-116. The note with it: for IC50 at 72 h: HCT116 cells; for growth inhibition (GI): hct-116, 72 h. Summed up:
as §1
On the technique in general: Formazan colour is commonly taken as a measure of viable cells.

Data set [3] in a line: Cytotoxicity against human fibroblasts assessed as cell growth inhibition incubated for 72 hrs under dark condition by MTT assay. In kind it is toxicity, cell-based, Fibroblast. In a few lines: as §1
The nature of data set [4]: (§2) Photocytotoxicity against human HCT116 cells assessed as cell growth inhibition incubated for 72 hrs after exposure to 7 mW/cm2 of light-irradiation for 40 mins by MTT assay. In kind it is functional, cell-based. The note with it: HCT-116, light or radiation study. Summed up:
(§3)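 HCT116 cells with compound were irradiated with visible light (λ = 420 nm, 7 mW cm–2) for 40 min, then incubated to 72 h. Growth inhibition was read by MTT. IC50 was taken from dose–response curves, as the mean ± SD of three independent experiments.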

A further data set deals with HCT-116. Described as §2. Format: functional, cell-based. Summed up: as §3
Data set [5] in a line: Stability of the compound in phosphate buffer at 50 uM and pH 7.4 under dark condition. Format: physicochemical. The note with it: pH 7.4, 50 µM. In a few lines: (§4)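 NO was monitored directly in real time with an amperometric NO electrode (nanomolar sensitivity). Samples were 50 μM solutions in 10 mM phosphate buffer, pH 7.4, with 0.5% DMSO, kept in the dark and then illuminated with visible light (λ = 420 nm, 1.5 mW cm–2).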

Data set [6] in a line: Induction of NO release in phosphate buffer at 50 uM and pH 7.4 upon 1.5 mW/cm2 visible-light irradiation. In kind it is physicochemical. The note with it: pH 7.4, 50 µM. Summed up: as §4
The nature of data set [7]: Photoreactivity of the compound in phosphate buffer assessed as photobleaching of visible band at 50 uM and pH 7.4 upon 7 mW/cm2 of light-irradiation measured up to 70 mins. In kind it is physicochemical. The note with it: pH 7.4, 70 min. Summed up: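 50 μM solutions in 10 mM phosphate buffer, pH 7.4, with 0.5% DMSO were irradiated at λ = 420 nm, 7 mW cm–2, from 0 to 70 min. Absorption spectral changes were recorded, and kinetic profiles were followed at λmax and fitted linearly.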

The nature of data set [8]: Ratio of cytotoxicity against human HCT116 cells assessed as cell growth inhibition at 50 uM incubated for 72 hrs under dark condition by MTT assay to photocytotoxicity against human HCT116 cells assessed as cell growth inhibition at 50 uM incubated for 72 hrs after exposure to 7 mW/cm2 of light-irradiation for 40 mins by MTT assay.

The IC50 is the concentration at which inhibition is half-maximal. Consider `Nc1ncnc2c1nc(SCCCCCNc1ccc([N+](=O)[O-])c(C(F)(F)F)c1)n2[C@H]1C[C@H](O)[C@@H](CO)O1`, for which the IC50 at 72 h is 68.1 µM in [1], 66.2 µM in data set [2] and over 100 µM in data set [3]. Besides, the “growth inhibition (GI)” value in [1] and in data set [2] was “Dose-dependent effect” in each case. The IC50 in data set [4] stood at 31 µM. In addition, the outcome in the data set on HCT-116 was Active. For the same molecule, in data set [5], the Stability entry is recorded as “Stable”. The outcome in data set [6] and in data set [7] was Active. Moreover, the Ratio in [8] is recorded as 2.

`C[C@H](CCC(=O)O)[C@H]1CC[C@H]2[C@@H]3[C@@H](O)C[C@@H]4C[C@H](n5cc(CCCNc6ccc([N+](=O)[O-])c(C(F)(F)F)c6)nn5)CC[C@]4(C)[C@H]3CC[C@]12C`: the values for the IC50 at 72 h in data set [1], in data set [2] and in [3] were 31.6 µM, 14 µM and over 100 µM, respectively. Further, the “growth inhibition (GI)” value in data set [1] and in data set [2] was “Dose-dependent effect” in each case. Also, the Stability result in data set [5] is listed as “Stable”. Further, the result in data set [6] was Active.

On to `C[C@H](CCC(=O)O)[C@H]1CC[C@H]2[C@@H]3[C@H](O)C[C@@H]4C[C@H](n5cc(CCCNc6ccc([N+](=O)[O-])c(C(F)(F)F)c6)nn5)CC[C@]4(C)[C@H]3CC[C@]12C`, for which the results for the IC50 at 72 h in data set [1], in [2] and in [3] were 24 µM, 21 µM and 32 µM, respectively.
